Assay [1] has as its system B16. Briefly: The compound was tested […] for 100% growth inhibition against B16 melanoma cells. It counts as functional, Mus musculus. The method in brief: (§1)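 B16 melanotic melanoma cells in log growth were plated at 5000 cells/well in RPMI 1640 with 10% heat-inactivated FCS and gentamycin at 37 °C under 5% CO2. Cells were exposed for 48 h to at least five drug concentrations, in triplicate, with fresh diethyl ester added at 0, 12, 24 and 36 h. Cells were trypsinized and counted on a Coulter counter. Percentage growth was calculated NCI-style against time-zero and no-drug controls. TGI is 100% growth inhibition and GI50 is 50%. Mean ± SD comes from separate experiments.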

In assay [2] the test system is B16. Briefly: The compound was tested […] for 50% growth inhibition against B16 melanoma cells. It counts as functional, Mus musculus. The method in brief: as §1
The test system of assay [3] is B16. Kind of assay: The compound was tested […] for 50% cell killing against B16 melanoma cells. It counts as functional, Mus musculus. The method in brief:
(§2)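 Cultured cells, not in vivo: log-phase cells seeded at 5000 cells/well in RPMI 1640/10% heat-inactivated FCS with gentamycin, 37 °C, 5% CO2. Exposed 48 h to at least five diethyl ester concentrations in triplicate, with fresh ester added at 0, 12, 24 and 36 h. B16 cells were trypsinised and L1210 cells washed. Counted by Coulter counter, viability by trypan blue. LC50 = concentration giving 50% cell killing.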

Assay [4] concerns L1210. Briefly: The compound was tested […] for 100% growth inhibition against L1210 murine leukemia cells. It counts as functional, Mus musculus. The method in brief: (§3)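 L1210 leukemia cells in log growth were seeded at 5000 cells/well in RPMI 1640 with 10% heat-inactivated FCS and gentamycin at 37 °C under 5% CO2. At least five concentrations spanning the GI50 were tested in triplicate for 48 h, with ester replenished at 0, 12, 24 and 36 h. Washed cells were Coulter-counted. PG = 100×(test−tzero)/(ctrl−tzero). TGI is 100% growth inhibition and GI50 is 50%. Mean ± SD comes from independent experiments.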

Assay [5] concerns L1210. Kind of assay: The compound was tested […] for 50% cell killing against L1210 murine leukemia cells. In kind it is functional, Mus musculus. The procedure, abridged: as §2
Assay [6] deals with L1210. Briefly: The compound was tested […] for 50% growth inhibition against L1210 murine leukemia cells. In kind it is functional, Mus musculus. The procedure, abridged: as §3
The subject of assay [7] is Glyoxalase I (Homo sapiens). Kind of assay: The compound was tested for inhibitory activity against human glyoxalase I.
The subject of assay [8] is Glyoxalase I (Homo sapiens). The description is as above. This is another data set of the same source.
Assay [9] has as its system Glyoxalase I (Homo sapiens). Described as above. This is another data set of the same source.

Structures are written as SMILES.

With `CCOC(=O)CNC(=O)C(CSC(=O)N(O)c1ccc(Cl)cc1)NC(=O)CCC(N)C(=O)OCC.Cl` (configuration not stated), the TGI (commonly the concentration giving total growth inhibition) in assay [1] was ~23 µM; in assay [4], 27 µM. In addition, the GI50 (as a rule, the concentration giving 50% growth inhibition) in assay [2] was found to be 15 µM; in assay [6], 7 µM. Further, the median lethal concentration (LC50) – broadly, the concentration lethal to half of the exposed cells or organisms – was ~47 µM in assay [3] and 54 µM in [5]. Also, the Ki in assay [7] and in assay [8] was 0.046 µM each time.
As to `CCOC(=O)CNC(=O)[C@@H](CSCc1ccc(Br)cc1)NC(=O)CCC(N)C(=O)OCC` (some centres not stated), the results for the TGI in assay [1] and in assay [4] were 23 µM and 11 µM, respectively. For the same molecule, the values for the GI50 in assay [2] and in assay [6] were 14 µM and 7 µM, respectively. Also, the values for the LC50 in assay [3] and in assay [5] were 56 µM and 26 µM, respectively. The Ki in [7] and in assay [8] was 0.17 µM in each case.
Take `CCOC(=O)CNC(=O)C(CSC(=O)N(O)c1ccc(Br)cc1)NC(=O)CCC(N)C(=O)OCC.Cl` (configuration not stated): the values for the TGI in assay [1] and in assay [4] were 33 µM and 7 µM, respectively. Moreover, the GI50 in [2] turned out to be 11 µM; in [6] it was 3 µM. Also, the LC50 came out at 54 µM in [3] and 17 µM in assay [5]. Moreover, the Ki in assay [7] and in assay [8] was 0.014 µM throughout.
Take `CCOC(=O)CNC(=O)C(CSC(=O)N(O)c1ccccc1)NC(=O)CCC(N)C(=O)OCC.Cl` (configuration not stated): the TGI in assay [1] was >100 µM; in assay [4], 135 µM. For the same molecule, the GI50 was >100 µM in assay [2] and 84 µM in assay [6]. In addition, the LC50 in [3] was >100 µM; in assay [5], 271 µM. In addition, the Ki in [9] and in assay [7] was 0.16 µM in each case.

(Values after ChEMBL document CHEMBL1132413, “Mechanism-based competitive inhibitors of glyoxalase I: intracellular delivery, in vitro antitumor activities, and stabilities in human serum and mouse serum” (J Med Chem, 1999).)
